Experimental data from ChEMBL document CHEMBL1149738, “New cytotoxic scalarane sesterterpenes from the Dictyoceratid sponge Strepsichordaia lendenfeldi” (J Nat Prod, 1992).
In brackets after ≈: the same amount, converted by molar mass. Activity calls are given as the source filed them. The rule behind the calls is not given here.

How the values were obtained:
[1] = Cytotoxicity against african green monkey CV1 cells; assay type: cell-based; details: chlorocebus aethiops, cv-1
In short: (§1)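 Cultured tumour and normal cell lines: P-388 (lymphoid neoplasm, DBA/2 mouse), A-549 (human lung carcinoma), HT-29 (human colon carcinoma) and CV-1 (monkey kidney fibroblast). Potency was expressed as approximate IC50 values in μg/ml.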

A549 = test: Cytotoxicity against human A549 cells; assay type: functional, cell-based; in short: as §1
HT-29 = test: Cytotoxicity against human HT-29 cells; assay type: functional, cell-based; in short: as §1
P388 = test: Cytotoxicity against DBA/2 mouse P388 cells; assay type: functional, cell-based; details: DBA/2, P388; in short: as §1
Bacillus subtilis = test: Antimicrobial activity against Bacillus subtilis; assay type: functional, organism-based
Staphylococcus aureus = test: Antimicrobial activity against Staphylococcus aureus; assay type: functional, organism-based

SMILES	Activity [1]	IC50 (A549) [µg/mL]	Activity (HT-29)	IC50 (P388) [µg/mL]	Activity (Bacillus subtilis)	Activity (Staphylococcus aureus)
CC[C@@]1(C)CCC[C@]2(C)[C@H]3C[C@H](OC(C)=O)[C@]4(C)[C@@H](C=O)[C@H](C(C)=O)[C@@H](O)C[C@H]4[C@]3(C)CC[C@@H]12	Active	0.1 (≈ 0.211 µM)	Active	0.1 (≈ 0.211 µM)	–	–
CCC(=O)OC(CC)CC(=O)O[C@H]1C[C@@H]2[C@@]3(C)CCC[C@](C)(CC)[C@@H]3CC[C@@]2(C)[C@@H]2CC=C(C(C)=O)[C@H](C=O)[C@@]12C (stereo partly drawn)	–	0.21 (≈ 0.368 µM)	–	< 0.12	Active	–
CCC(O)CC(=O)O[C@H]1C[C@H]2[C@]3(C)CC[C@H]4[C@@](C)(CC)CCC[C@]4(C)[C@H]3C[C@H](OC(C)=O)[C@]2(C)[C@@H](C=O)[C@@H]1C(C)=O (stereo partly drawn)	Active	0.5 (≈ 0.87 µM)	Active	0.5 (≈ 0.87 µM)	–	–
CC[C@@]1(C)CCC[C@]2(C)[C@H]3C[C@H](OC(C)=O)[C@]4(C)[C@@H](C=O)[C@H](C(C)=O)[C@@H](OC(=O)C[C@@H](C)O)C[C@H]4[C@]3(C)CC[C@@H]12	–	0.66 (≈ 1.18 µM)	–	0.23 (≈ 0.41 µM)	Active	Active
CC[C@@]1(C)CCC[C@]2(C)[C@H]3C[C@H](OC(=O)CC(C)OC(C)=O)[C@]4(C)[C@@H](C=O)C(C(C)=O)=CC[C@H]4[C@]3(C)CC[C@@H]12 (stereo partly drawn)	Active	0.2 (≈ 0.368 µM)	Active	0.2 (≈ 0.368 µM)	–	–
CCC(CC(=O)O[C@H]1C[C@@H]2[C@@]3(C)CCC[C@](C)(CC)[C@@H]3CC[C@@]2(C)[C@@H]2CC=C(C(C)=O)[C@H](C=O)[C@@]12C)OC(C)=O (stereo partly drawn)	–	0.25 (≈ 0.449 µM)	–	< 0.12	Active	–
CC[C@@]1(C)CCC[C@]2(C)[C@H]3C[C@H](OC(C)=O)[C@]4(C)[C@@H](C=O)[C@H](C(C)=O)[C@@H](OC(C)=O)C[C@H]4[C@]3(C)CC[C@@H]12	–	0.88 (≈ 1.7 µM)	–	0.91 (≈ 1.76 µM)	Active	–
CCC(=O)O[C@H]1C[C@H]2[C@]3(C)CC[C@H]4[C@@](C)(CC)CCC[C@]4(C)[C@H]3C[C@H](OC(C)=O)[C@]2(C)[C@@H](C=O)[C@@H]1C(C)=O	–	0.67 (≈ 1.26 µM)	–	0.67 (≈ 1.26 µM)	Active	–
